Screens: PubChem, several laboratories
PvdQ acylase: P. aeruginosa PvdQ acylase inhibition. purified PvdQ acylase, fluorescence plate reader. inhibition, % at 10 µM. 340,000 tested, 0.063% active; in the data active means inhibition above about 30%, passing the limit was not always enough; inconclusive means no clear call, values can overlap the other calls
IMP-1 inh-1: inhibitors of Pseudomonas aeruginosa IMP-1 metallo-beta-lactamase | 290,000 tested, 0.45% active | purified IMP-1, nitrocefin hydrolysis, epi-absorbance fluorescence | AID 1556 | inhibition, % at 5.6 µM;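 active means inhibition above the mean plus 3 SD of all compounds in the same screening run, cut at about 4.5% in these data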
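System: purified IMP-1; amount: IMP-1 0.2 nM before substrate addition; compound: single dose, 5.6 µM; times: 25 °C, 15 min preincubation, 25 min reaction; signal: Epi-absorbance via hydrolysed-nitrocefin quenching of white-plate fluorescence, 480/530 nm, EDTA stop; benchmarks: DMSO with and without IMP-1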
ERp5 inh: ERp5 (human) disulfide isomerase inhibition; AID 651711; 350,000 tested, 0.05% active; inhibition, % at 9.99 µM; ERp5 insulin aggregation, absorbance 650 nm, 90 min; Q15084;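 active means mean replicate inhibition above about 25%, with every replicate also reaching it, limit read from the data, passing the limit was not always enough; inconclusive means only one of those two criteria met; inactive means neither criterion met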
PglD inh: blocks C. jejuni PglD acetyltransferase activity | purified PglD enzyme, DTNB colorimetric CoA detection | AID 602405 | 360,000 tested, 0.098% active | inhibition, % at 12.5 µM; in the data active means inhibition above about 16%, passing the limit was not always enough; inconclusive means no clear call, values can overlap the other calls
PDI turbidity: blocks human protein disulfide isomerase activity | P07237 | PDI insulin aggregation turbidity, A650, 90 min | inhibition, % at 10 µM | 350,000 tested, 0.052% active;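 active means mean inhibition across replicates of 30% or more, whatever share of single replicates reach that level; inconclusive means mean inhibition below 30% while every single replicate reaches 30%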
Target sequence (P07237 whole entry, looked up): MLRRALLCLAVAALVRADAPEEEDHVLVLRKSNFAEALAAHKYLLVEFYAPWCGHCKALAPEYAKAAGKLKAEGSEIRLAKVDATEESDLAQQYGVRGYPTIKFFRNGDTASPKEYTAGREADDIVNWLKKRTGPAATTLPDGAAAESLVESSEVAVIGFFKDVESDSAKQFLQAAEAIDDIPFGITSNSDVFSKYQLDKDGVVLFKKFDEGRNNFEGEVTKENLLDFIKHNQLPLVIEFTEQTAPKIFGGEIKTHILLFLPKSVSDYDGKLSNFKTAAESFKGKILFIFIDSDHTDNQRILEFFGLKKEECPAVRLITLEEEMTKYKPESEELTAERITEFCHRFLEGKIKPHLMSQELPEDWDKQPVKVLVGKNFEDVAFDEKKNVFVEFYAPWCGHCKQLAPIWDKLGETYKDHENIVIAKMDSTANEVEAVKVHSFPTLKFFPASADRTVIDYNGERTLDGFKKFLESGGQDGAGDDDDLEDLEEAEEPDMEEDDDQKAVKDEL
VIM-2 inh: inhibitors of Pseudomonas aeruginosa VIM-2 metallo-beta-lactamase | AID 1527 | 290,000 tested, 0.89% active | inhibition, % at 5.6 µM | purified VIM-2, nitrocefin hydrolysis, epi-absorbance fluorescence;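 active means inhibition above the mean of all tested compounds plus 3 SD, cutoff set per screening run, cut at about 7.5% in these data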;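 further: red hydrolysis product quenches plate fluorescence so inhibitors raise well fluorescence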
IMP-1 inh-2: blocks IMP-1 metallo-beta-lactamase in VIM-2 selectivity screen | inhibition, % at 5.6 µM | purified IMP-1, nitrocefin hydrolysis, epi-absorbance fluorescence | 1,300 tested, under 10 active | shares compounds with VIM-2 inh; call rule not given here
VIM-2 FRET inh: inhibits VIM-2 in FRET assay to exclude epi-absorbance artifacts | purified VIM-2, CCF2 FRET substrate hydrolysis | inhibition, % at 5.6 µM | 1,300 tested, 23% active | AID 1857 | shares compounds with VIM-2 inh;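 active means inhibition above the mean of all tested compounds plus 3 SD, cut at about 19% in these data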
TEM-1 inh: selectivity counter-screen for VIM-2 inhibitors: E. coli TEM-1 inhibitors. shares compounds with VIM-2 inh. AID 1866. 1,300 tested, 3% active. Purified TEM-1, nitrocefin hydrolysis, epi-absorbance fluorescence. inhibition, % at 5.6 µM;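 active means inhibition above that campaign's mean inhibition plus 3 SD, cut at about 0.46% in these data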
VIM-2 inh conf: confirmation of P. aeruginosa VIM-2 metallo-beta-lactamase inhibitors | shares compounds with VIM-2 inh | purified VIM-2, nitrocefin hydrolysis, epi-absorbance | inhibition, % at 5.6 µM | 1,300 tested, 96% active | AID 2187;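 active means inhibition of the VIM-2 beta-lactamase enzyme above about 11% from the earlier first-round screen, limit read from the data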
Hits are given with their value. Sampled rows, rich in hits. Any-hit rate of the full collection: about 1%.

Results for S=c1[nH]nc(-c2cccs2)n1Cc1ccccc1 ?
PvdQ acylase: inactive; IMP-1 inh-1: inactive; ERp5 inh: inactive; PDI turbidity: inactive; VIM-2 inh: 43; IMP-1 inh-2: inactive; VIM-2 FRET inh: 67; TEM-1 inh: inactive; VIM-2 inh conf: 51

How did C[C@@H]1CN([C@H](C)CO)C(=O)Cc2cc(NS(=O)(=O)c3cccs3)ccc2O[C@H]1CN(C)CC1CC1 do in these assays?
ERp5 inh: inactive; PglD inh: inactive

How did C[C@@H]1CN([C@H](C)CO)S(=O)(=O)c2ccc(C#CC3CC3)cc2O[C@@H]1CN(C)Cc1cccc(F)c1 do in these assays?
ERp5 inh: inactive; PglD inh: inactive

How did CN1CCN(CCCNC(=O)c2cc3c(=O)n(C)c4ccccc4c3s2)CC1 do in these assays?
PvdQ acylase: inactive; IMP-1 inh-1: inactive; ERp5 inh: inactive; PglD inh: inactive; VIM-2 inh: 21; IMP-1 inh-2: inactive; VIM-2 FRET inh: inactive; TEM-1 inh: inactive; VIM-2 inh conf: 29

How did CN1CCN(c2ccc(NC(=O)c3ccc(Br)o3)cc2)CC1 do in these assays?
PvdQ acylase: inactive; IMP-1 inh-1: inactive; ERp5 inh: inactive; PglD inh: inactive; PDI turbidity: inactive; VIM-2 inh: 13.6; IMP-1 inh-2: inactive; VIM-2 FRET inh: inactive; TEM-1 inh: inactive; VIM-2 inh conf: 30.9

Results for CCOC(=O)c1c(NC(=O)CSc2ncn[nH]2)sc(C(C)=O)c1C ?
PvdQ acylase: inactive; IMP-1 inh-1: inactive; ERp5 inh: inactive; PglD inh: inactive; PDI turbidity: inactive; VIM-2 inh: 23.5; IMP-1 inh-2: inactive; VIM-2 FRET inh: inactive; TEM-1 inh: inactive; VIM-2 inh conf: 32.2

How did O=C(CSc1nc(-c2ccco2)cc(C(F)(F)F)n1)N1CCSCC1 do in these assays?
PvdQ acylase: inactive; IMP-1 inh-1: inactive; PglD inh: inactive; PDI turbidity: inactive; VIM-2 inh: inactive

What do the screens show for `CC1CCN(CCCNC(=O)c2cc3c(=O)n(C)c4ccccc4c3n2C)CC1`?
PvdQ acylase: inactive; IMP-1 inh-1: inactive; ERp5 inh: inactive; PglD inh: inactive; VIM-2 inh: 21; IMP-1 inh-2: inactive; VIM-2 FRET inh: inactive; TEM-1 inh: inactive; VIM-2 inh conf: 31

What do the screens show for `CN(C)S(=O)(=O)c1ccc(NC(=O)COc2ncnc3sccc23)cc1`?
PvdQ acylase: inactive; IMP-1 inh-1: inactive; ERp5 inh: inactive; PglD inh: inactive; PDI turbidity: inactive; VIM-2 inh: 21.8; IMP-1 inh-2: inactive; VIM-2 FRET inh: inactive; TEM-1 inh: inactive; VIM-2 inh conf: inactive

How did S=c1[nH]nc(-c2ccccc2)n1Cc1ccccc1 do in these assays?
PvdQ acylase: inactive; IMP-1 inh-1: inactive; PglD inh: inactive; PDI turbidity: inactive; VIM-2 inh: 13; IMP-1 inh-2: inactive; VIM-2 FRET inh: 34; TEM-1 inh: inactive; VIM-2 inh conf: 22

Results for OC[C@@H]1[C@@H](c2ccccc2)C2(CN(Cc3nccs3)C2)N1Cc1ccccc1 ?
ERp5 inh: inactive

Results for CN1CCN(C(=O)C[C@H]2C[C@@H]3c4cc(NC(=O)Nc5ccccc5F)ccc4O[C@@H]3[C@@H](CO)O2)CC1 ?
PglD inh: inactive

How did CCC(=O)N1CCC2(CC1)CN(Cc1cccc(Cl)c1)[C@H](CO)c1c2c2ccc(OC)cc2n1C do in these assays?
ERp5 inh: inactive

What do the screens show for `CCCCN(CC)C(=O)c1cc2c(=O)n3cccc(C)c3nc2s1`?
PvdQ acylase: inactive; IMP-1 inh-1: inactive; ERp5 inh: inactive; PglD inh: inactive; PDI turbidity: inactive; VIM-2 inh: 12; IMP-1 inh-2: inactive; VIM-2 FRET inh: inactive; TEM-1 inh: inactive; VIM-2 inh conf: 19

What do the screens show for `Cc1ccccc1S(=O)(=O)N1C[C@@H](O)COC[C@@H]2O[C@@H](CC(=O)NCc3ccccc3Cl)CC[C@H]21`?
ERp5 inh: inactive; PglD inh: inactive

What do the screens show for `CN1CCN(c2ccc(NC(=O)c3ccc4ccccc4c3)cc2)CC1`?
PvdQ acylase: inactive; IMP-1 inh-1: inactive; ERp5 inh: inactive; PglD inh: inactive; PDI turbidity: inactive; VIM-2 inh: 25.2; IMP-1 inh-2: inactive; VIM-2 FRET inh: inactive; TEM-1 inh: inactive; VIM-2 inh conf: 34.3

Results for COc1ccccc1N1CCN(S(=O)(=O)c2ccc3c(c2)NC(=O)C(C)S3)CC1 (stereo unspecified) ?
PvdQ acylase: inactive; IMP-1 inh-1: inactive; ERp5 inh: inactive; PglD inh: inactive; PDI turbidity: inactive; VIM-2 inh: inactive

Results for COc1cccc(-c2ccc3n(c2=O)C[C@H]2[C@H](CO)[C@@H](C(=O)NCC4CC4)N(C)[C@@H]32)c1 ?
PglD inh: inactive

Results for CCN(CC)C(=O)c1cc2c(=O)n3cccc(C)c3nc2s1 ?
PvdQ acylase: inactive; IMP-1 inh-1: inactive; ERp5 inh: inactive; PglD inh: inactive; PDI turbidity: inactive; VIM-2 inh: 16; IMP-1 inh-2: inactive; VIM-2 FRET inh: inactive; TEM-1 inh: inactive; VIM-2 inh conf: 20

Results for O=C(O)CN1C(=O)c2ccc(Oc3cccc4c3C(=O)N(CC(=O)O)C4=O)cc2C1=O ?
PvdQ acylase: inactive; IMP-1 inh-1: inactive; PglD inh: inactive; PDI turbidity: inactive; VIM-2 inh: inactive

How did Cc1cc(O)c2c(c1)C(=O)c1cccc(O)c1C2=O do in these assays?
IMP-1 inh-1: inactive; ERp5 inh: inactive; VIM-2 inh: inactive

How did Cc1cccc(NC(=O)COc2ccc(-c3nn(C)c(=O)c4ccccc34)cc2)c1 do in these assays?
PvdQ acylase: inactive; IMP-1 inh-1: inactive; ERp5 inh: inactive; PglD inh: inactive; PDI turbidity: inactive; VIM-2 inh: 16; IMP-1 inh-2: inactive; VIM-2 FRET inh: inactive; TEM-1 inh: inactive; VIM-2 inh conf: 18

Results for Cc1cc(OCC(=O)NC2CCN(Cc3ccccc3)CC2)c2c(C)c(C)c(=O)oc2c1 ?
PvdQ acylase: inactive; IMP-1 inh-1: inactive; PglD inh: inactive; PDI turbidity: inactive; VIM-2 inh: 34.0; IMP-1 inh-2: inactive; VIM-2 FRET inh: inactive; TEM-1 inh: inactive; VIM-2 inh conf: 48.3

Results for O=C(C1CC1)N1C[C@@H]2[C@H](c3ccccc31)[C@H](CO)N2C(=O)c1cccc(F)c1 ?
PglD inh: inactive
